Reference: ChEMBL document CHEMBL1154342, “Scaffold-based design and synthesis of potent N-type calcium channel blockers” (Bioorg Med Chem Lett, 2009)
The source made the active and inactive calls. The calls are words filed in the database; no cut-off is given here.

Experiments:
[1] = target: Voltage-dependent L-type calcium channel subunit beta-1/alpha-1B/alpha-2/delta-1 (Rattus norvegicus, UniProt Q02294); test: Blocking of rat N-type calcium channel alpha-1B/alpha-2-delta-1/beta-1b activity expressed in HEK293 cells assessed as whole cell current by whole cell patch clamp assay; type: cell-based
Method in brief: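 HEK293 cells transiently transfected with rat channel subunits, recorded 24–72 h post-transfection. Whole-cell patch clamp with barium as charge carrier; currents elicited from a holding potential of −100 mV to the peak of the current–voltage relation. Each compound tested on 3–5 cells; IC50 estimated.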

[2] = Blocking of rat Voltage-dependent L-type calcium channel alpha1c/alpha2delta-1/beta1b activity expressed in HEK293 cells assessed as whole cell current by whole cell patch clamp assay; type: cell-based
Method in brief: (§1)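 HEK293 cells transiently transfected with rat channel subunits and recorded 24–72 h later. Whole-cell patch clamp used barium as the charge carrier. Currents were elicited from a holding potential of −100 mV to the peak of each channel's current–voltage relation. Each compound was tested on 3–5 cells per subtype.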

Rattus norvegicus [3] = organism: Rattus norvegicus; test: Selectivity ratio of IC50 for rat Voltage-dependent L-type calcium channel to IC50 for rat N-type calcium channel; method in brief: as §1
[4] = AUC (0 to 8 hrs) in rat at 10 mg/kg, po; settings: plasma
Rattus norvegicus [5] = test: Analgesic activity against phse 2A portion of rat formalin-induced inflammatory pain model assessed as flinches at 25 mg/kg, ip; type: functional, organism-based; design: dose 25 mg/kg
Method in brief: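 Rat formalin inflammatory pain model with the phase IIA portion scored. Compounds were given intraperitoneally at 25 mg/kg, using 24–26 animals per group.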

[6] = target: Voltage-gated inwardly rectifying potassium channel KCNH2 (Homo sapiens, UniProt Q12809); test: Inhibition of human ERG current
Method in brief: (§2)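 Whole-cell patch clamp of HEK cells stably expressing hERG, measuring peak tail currents. A single 1 µM application was used for the screen. The concentration–response used 0.1, 1, 3 and 10 µM against a 0.1% DMSO control, with n = 4 per concentration.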

[7] = Displacement of radioligand from Voltage-dependent L-type calcium channel at 10 uM
[8] = AUC (0 to 8 hrs) in rat at 2 mg/kg, iv; type: ADME, organism-based; design: time < 8 hr, dose 2 mg/kg, route intravenous; settings: plasma
Method in brief: (§3)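 Rats given a single dose by vein (2 mg/kg) or by mouth (10 mg/kg). Plasma sampled, with AUC taken to 8 h and extrapolated to infinity. Cmax is the highest observed concentration, and Tmax is the time to it. Half-life, apparent volume of distribution, plasma clearance and oral bioavailability were also derived. Values are given as mean with standard error.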

[9] = Volume of distribution at steady state in rat at 2 mg/kg, iv; type: ADME, organism-based; design: dose 2 mg/kg, route intravenous; settings: in vivo, read-out: Vdss; method in brief: as §3
[10] = AUC (0 to infinity) in rat at 10 mg/kg, po; settings: plasma
Rattus norvegicus [11] = test: Apparent oral clearance in rat at 10 mg/kg, po; settings: in vivo
[12] = Oral bioavailability in rat at 10 mg/kg, po; settings: in vivo
[13] = AUC (0 to infinity) in rat at 2 mg/kg, iv; type: ADME, organism-based; design: time infinity, dose 2 mg/kg, route intravenous; settings: plasma; method in brief: as §3
[14] = Half life in rat at 2 mg/kg, iv; type: ADME, organism-based; design: dose 2 mg/kg, route intravenous; settings: in vivo; method in brief: as §3
[15] = target: Mu-type opioid receptor (Homo sapiens) (UniProt P35372); test: Displacement of radioligand from mu opioid receptor at 10 uM
hERG (KCNH2) = hERG (KCNH2) (Homo sapiens, UniProt Q12809); test: Inhibition of human ERG current at 1 uM; method in brief: as §2
[16] = target: Cannabinoid receptor 1 (Homo sapiens) (UniProt P21554); test: Displacement of radioligand from cannabinoid CB1 receptor at 10 uM
[17] = Displacement of radioligand from voltage-gated sodium channel at 10 uM
[18] = Half life in rat at 10 mg/kg, po; settings: in vivo
[19] = Cmax in rat at 2 mg/kg, iv; type: ADME, organism-based; design: dose 2 mg/kg, route intravenous; settings: in vivo; method in brief: as §3
[20] = Cmax in rat at 10 mg/kg, po; settings: in vivo

Sequence of Voltage-dependent L-type calcium channel subunit beta-1/alpha-1B/alpha-2/delta-1 (Q02294 whole entry): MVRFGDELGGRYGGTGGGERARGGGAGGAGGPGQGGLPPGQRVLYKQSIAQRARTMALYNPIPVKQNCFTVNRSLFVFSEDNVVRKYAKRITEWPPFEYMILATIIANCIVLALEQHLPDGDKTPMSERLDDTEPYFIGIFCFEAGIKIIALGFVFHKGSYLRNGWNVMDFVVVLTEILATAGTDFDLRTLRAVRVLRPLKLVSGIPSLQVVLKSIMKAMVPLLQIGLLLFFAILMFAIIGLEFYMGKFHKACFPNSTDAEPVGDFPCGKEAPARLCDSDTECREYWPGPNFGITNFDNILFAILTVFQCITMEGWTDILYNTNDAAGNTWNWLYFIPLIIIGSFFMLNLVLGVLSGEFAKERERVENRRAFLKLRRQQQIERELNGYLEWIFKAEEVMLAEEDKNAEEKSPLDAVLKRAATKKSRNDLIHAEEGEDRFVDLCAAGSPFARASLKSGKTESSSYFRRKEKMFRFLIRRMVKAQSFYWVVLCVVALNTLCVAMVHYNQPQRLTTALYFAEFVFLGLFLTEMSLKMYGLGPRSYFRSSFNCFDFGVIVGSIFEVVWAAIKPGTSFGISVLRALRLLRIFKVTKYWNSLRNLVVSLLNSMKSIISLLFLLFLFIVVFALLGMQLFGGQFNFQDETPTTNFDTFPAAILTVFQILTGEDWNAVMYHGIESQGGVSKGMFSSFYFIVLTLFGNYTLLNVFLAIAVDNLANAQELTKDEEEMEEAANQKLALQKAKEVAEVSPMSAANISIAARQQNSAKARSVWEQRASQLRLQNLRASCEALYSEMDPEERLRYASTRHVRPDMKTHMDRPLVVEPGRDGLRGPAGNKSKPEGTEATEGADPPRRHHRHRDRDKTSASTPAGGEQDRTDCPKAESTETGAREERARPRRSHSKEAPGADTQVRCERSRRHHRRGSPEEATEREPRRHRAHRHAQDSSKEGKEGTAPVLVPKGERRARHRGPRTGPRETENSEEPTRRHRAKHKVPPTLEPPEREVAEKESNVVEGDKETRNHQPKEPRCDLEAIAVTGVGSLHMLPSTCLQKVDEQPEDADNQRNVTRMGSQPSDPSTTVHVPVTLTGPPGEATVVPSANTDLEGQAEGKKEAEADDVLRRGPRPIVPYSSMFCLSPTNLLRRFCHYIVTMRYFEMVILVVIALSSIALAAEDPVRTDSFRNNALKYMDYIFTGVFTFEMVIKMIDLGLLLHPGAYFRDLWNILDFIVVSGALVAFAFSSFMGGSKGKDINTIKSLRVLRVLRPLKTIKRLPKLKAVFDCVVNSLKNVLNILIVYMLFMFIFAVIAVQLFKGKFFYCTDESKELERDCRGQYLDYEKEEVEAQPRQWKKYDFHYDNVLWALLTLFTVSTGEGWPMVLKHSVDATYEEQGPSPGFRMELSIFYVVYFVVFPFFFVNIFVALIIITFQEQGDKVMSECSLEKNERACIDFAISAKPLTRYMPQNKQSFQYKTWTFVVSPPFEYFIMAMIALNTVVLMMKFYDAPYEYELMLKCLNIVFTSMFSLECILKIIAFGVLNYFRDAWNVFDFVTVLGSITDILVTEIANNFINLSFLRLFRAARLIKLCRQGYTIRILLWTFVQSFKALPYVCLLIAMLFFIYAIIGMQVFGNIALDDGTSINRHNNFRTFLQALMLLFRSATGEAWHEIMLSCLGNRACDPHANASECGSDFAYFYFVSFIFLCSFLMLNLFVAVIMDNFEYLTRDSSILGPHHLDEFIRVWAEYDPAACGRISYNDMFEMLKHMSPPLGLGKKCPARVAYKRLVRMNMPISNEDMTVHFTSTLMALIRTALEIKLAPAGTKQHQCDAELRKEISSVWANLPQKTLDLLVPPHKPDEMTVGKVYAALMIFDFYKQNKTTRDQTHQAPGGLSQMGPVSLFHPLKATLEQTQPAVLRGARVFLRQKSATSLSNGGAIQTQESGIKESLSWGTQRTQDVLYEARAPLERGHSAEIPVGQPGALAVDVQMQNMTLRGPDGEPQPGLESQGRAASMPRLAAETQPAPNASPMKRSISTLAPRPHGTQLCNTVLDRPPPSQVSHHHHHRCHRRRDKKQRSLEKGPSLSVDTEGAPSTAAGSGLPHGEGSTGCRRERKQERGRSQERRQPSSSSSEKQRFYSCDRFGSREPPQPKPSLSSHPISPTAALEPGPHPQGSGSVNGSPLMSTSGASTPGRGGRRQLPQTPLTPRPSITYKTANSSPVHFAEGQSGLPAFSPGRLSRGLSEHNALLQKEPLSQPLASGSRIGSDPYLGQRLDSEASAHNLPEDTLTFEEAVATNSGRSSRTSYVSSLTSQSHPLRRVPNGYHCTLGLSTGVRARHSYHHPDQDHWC
Sequence of Voltage-dependent L-type calcium channel subunit beta-1/alpha-1B/alpha-2/delta-1 (P54283 whole entry partner): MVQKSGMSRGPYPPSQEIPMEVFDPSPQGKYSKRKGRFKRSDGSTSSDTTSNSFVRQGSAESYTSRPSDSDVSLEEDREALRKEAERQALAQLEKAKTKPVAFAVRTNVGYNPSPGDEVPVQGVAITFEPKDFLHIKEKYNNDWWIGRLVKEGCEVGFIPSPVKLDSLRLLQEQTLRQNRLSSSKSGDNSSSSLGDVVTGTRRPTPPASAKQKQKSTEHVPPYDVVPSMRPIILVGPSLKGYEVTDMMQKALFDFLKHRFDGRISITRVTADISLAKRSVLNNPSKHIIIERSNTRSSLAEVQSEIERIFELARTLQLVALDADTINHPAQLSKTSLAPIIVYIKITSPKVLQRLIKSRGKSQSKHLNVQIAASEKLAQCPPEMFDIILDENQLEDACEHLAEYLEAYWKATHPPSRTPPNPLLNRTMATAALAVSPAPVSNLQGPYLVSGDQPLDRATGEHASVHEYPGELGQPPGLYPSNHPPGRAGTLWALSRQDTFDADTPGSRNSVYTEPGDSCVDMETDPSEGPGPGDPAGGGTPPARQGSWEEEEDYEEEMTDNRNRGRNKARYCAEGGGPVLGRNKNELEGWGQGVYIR
Sequence of Voltage-dependent L-type calcium channel subunit beta-1/alpha-1B/alpha-2/delta-1 (P54290 25-944 partner limits assumed): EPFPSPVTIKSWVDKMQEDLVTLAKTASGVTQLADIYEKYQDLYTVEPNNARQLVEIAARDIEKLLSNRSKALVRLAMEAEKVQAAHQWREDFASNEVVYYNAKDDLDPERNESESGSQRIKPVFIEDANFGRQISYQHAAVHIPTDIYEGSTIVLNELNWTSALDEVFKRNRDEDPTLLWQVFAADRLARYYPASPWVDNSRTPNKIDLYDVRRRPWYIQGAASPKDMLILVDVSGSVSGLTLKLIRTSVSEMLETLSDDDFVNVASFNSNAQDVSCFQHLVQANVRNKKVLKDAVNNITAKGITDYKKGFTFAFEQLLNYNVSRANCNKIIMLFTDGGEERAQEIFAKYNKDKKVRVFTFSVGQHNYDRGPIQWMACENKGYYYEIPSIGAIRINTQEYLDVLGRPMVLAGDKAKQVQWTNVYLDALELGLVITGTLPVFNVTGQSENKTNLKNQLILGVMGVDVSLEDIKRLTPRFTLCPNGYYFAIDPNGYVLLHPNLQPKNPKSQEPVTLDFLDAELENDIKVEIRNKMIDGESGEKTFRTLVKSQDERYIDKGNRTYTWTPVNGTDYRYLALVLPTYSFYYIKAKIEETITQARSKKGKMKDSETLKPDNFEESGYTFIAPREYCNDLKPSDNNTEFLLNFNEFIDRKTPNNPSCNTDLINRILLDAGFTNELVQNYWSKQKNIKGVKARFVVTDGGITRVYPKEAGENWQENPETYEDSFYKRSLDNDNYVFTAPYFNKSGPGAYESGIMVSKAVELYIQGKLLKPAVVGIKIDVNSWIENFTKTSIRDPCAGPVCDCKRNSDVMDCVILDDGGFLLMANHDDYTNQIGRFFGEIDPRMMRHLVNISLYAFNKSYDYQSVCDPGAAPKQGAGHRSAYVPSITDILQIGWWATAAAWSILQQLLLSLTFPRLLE
Sequence of Voltage-dependent L-type calcium channel subunit beta-1/alpha-1B/alpha-2/delta-1 (P54290 945-1091 partner limits assumed): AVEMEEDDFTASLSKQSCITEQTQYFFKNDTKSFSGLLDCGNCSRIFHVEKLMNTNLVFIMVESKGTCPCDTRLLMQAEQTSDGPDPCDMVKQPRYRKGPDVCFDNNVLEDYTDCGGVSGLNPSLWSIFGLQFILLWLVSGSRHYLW
Sequence of Cannabinoid receptor 1 (Homo sapiens) (P21554 whole entry): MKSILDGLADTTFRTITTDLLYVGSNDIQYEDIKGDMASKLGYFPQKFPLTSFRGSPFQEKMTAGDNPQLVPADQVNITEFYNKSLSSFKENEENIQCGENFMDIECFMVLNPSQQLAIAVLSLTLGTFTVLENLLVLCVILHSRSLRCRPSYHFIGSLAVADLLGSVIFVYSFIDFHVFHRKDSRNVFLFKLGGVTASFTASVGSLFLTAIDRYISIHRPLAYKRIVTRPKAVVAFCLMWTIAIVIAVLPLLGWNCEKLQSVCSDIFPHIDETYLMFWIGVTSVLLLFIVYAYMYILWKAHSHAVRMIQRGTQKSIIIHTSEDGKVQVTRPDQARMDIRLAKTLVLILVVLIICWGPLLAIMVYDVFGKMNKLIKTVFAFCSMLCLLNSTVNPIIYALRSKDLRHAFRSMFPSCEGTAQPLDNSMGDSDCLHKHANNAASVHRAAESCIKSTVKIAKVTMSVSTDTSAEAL
Sequence of Mu-type opioid receptor (Homo sapiens) (P35372 whole entry): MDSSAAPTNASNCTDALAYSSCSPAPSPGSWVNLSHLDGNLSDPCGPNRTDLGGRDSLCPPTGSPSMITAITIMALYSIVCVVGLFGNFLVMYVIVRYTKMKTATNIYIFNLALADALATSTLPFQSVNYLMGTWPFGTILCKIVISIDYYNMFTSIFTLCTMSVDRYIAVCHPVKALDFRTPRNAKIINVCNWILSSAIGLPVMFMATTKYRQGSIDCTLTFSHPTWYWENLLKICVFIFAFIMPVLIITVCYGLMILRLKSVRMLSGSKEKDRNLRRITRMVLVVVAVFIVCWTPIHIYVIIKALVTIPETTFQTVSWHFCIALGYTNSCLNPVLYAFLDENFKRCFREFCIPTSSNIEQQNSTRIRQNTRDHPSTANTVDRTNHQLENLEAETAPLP

Structure (SMILES)	IC50 [1]	IC50 ([2]; HEK293)	Ratio IC50 (Rattus norvegicus [3])	other results
c1ccc(C(CCCCCN2CCN(C(c3ccccc3)c3ccccc3)CC2)c2ccccc2)cc1	50000 nM	–	–	–
COc1ccc(/C=C/CN2CCN(C(=O)CCCCC(c3ccccc3)c3ccccc3)CC2)cc1	190 nM	–	–	–
COc1ccc(/C=C/C(=O)N2CCN(C(=O)CCCCC(c3ccccc3)c3ccccc3)CC2)cc1	90 nM	250 nM	2.8	–
O=C(CCCCC(c1ccccc1)c1ccccc1)N1CCN(C/C=C/c2ccccc2)CC1 (stereo in doubt; 5a) [listing 1 of 2 here]	–	–	8	–
O=C(CCCCC(c1ccccc1)c1ccccc1)N1CCN(C/C=C/c2ccccc2)CC1 (stereo in doubt; 5c) [listing 1 of 2 here]	120 nM	–	–	IC50 ([2]; hek293): 330 nM
O=C(CCCCC(c1ccccc1)c1ccccc1)N1CCN(C/C=C/c2cccc3c2OCO3)CC1	190 nM	–	–	–
c1ccc(C(CCCN2CCN(C(c3ccccc3)c3ccccc3)CC2)c2ccccc2)cc1	6000 nM	–	–	–
O=C(CCCC(c1ccccc1)c1ccccc1)N1CCN(C(c2ccccc2)c2ccccc2)CC1	> 50000 nM	–	–	–
c1ccc(C(CCN2CCN(C(c3ccccc3)c3ccccc3)CC2)c2ccccc2)cc1	5000 nM	–	–	–
COc1cc(CN2CCN(C(=O)CCCCC(c3ccc(F)cc3)c3ccc(F)cc3)CC2)cc(OC)c1OC	190 nM	–	–	–
O=C(C(c1ccccc1)c1ccccc1)N1CCN(C(c2ccccc2)c2ccccc2)CC1	> 50000 nM	–	–	–
O=C(CCCCC(c1ccccc1)c1ccccc1)N1CCN(C(c2ccccc2)c2ccccc2)CC1	50000 nM	–	–	–
O=C(CC(c1ccccc1)c1ccccc1)N1CCN(C(c2ccccc2)c2ccccc2)CC1 [Z160]	110 nM	12200 nM	111	AUC(0-t) at 8 h [4]: 999 ng·h/mL; Activity (Rattus norvegicus [5]): Active; IC50 [6]: 7400 nM; Activity [7]: Active; AUC(0-t) at 8 h [8]: 715 ng·h/mL; Vd [9]: 5.79 L/kg; AUC(0-inf) [10]: 1140 ng·h/mL; CL/F (Rattus norvegicus [11]): 164 mL/min/kg; bioavailability [12]: 30%; AUC(0-inf) [13]: 761 ng·h/mL; half-life [14]: 3.3 h; Activity [15]: Active; inhibition at 1 µM (hERG (KCNH2)): 24.8%; Activity [16]: Active; Activity [17]: Active; half-life [18]: 2.1 h; Cmax [19]: 771 ng/mL; Cmax [20]: 235 ng/mL
O=C(/C=C/c1cccc2c1OCO2)N1CCN(C(=O)CCCCC(c2ccccc2)c2ccccc2)CC1	130 nM	740 nM	5.7	–
COc1cc(C(=O)N2CCN(CCCCCC(c3ccc(F)cc3)c3ccc(F)cc3)CC2)cc(OC)c1OC	110 nM	2840 nM	–	AUC(0-t) at 8 h [4]: 753 ng·h/mL; Activity (Rattus norvegicus [5]): Active; AUC(0-t) at 8 h [8]: 725 ng·h/mL; Vd [9]: 11.7 L/kg; AUC(0-inf) [10]: 1020 ng·h/mL; CL/F (Rattus norvegicus [11]): 170 mL/min/kg; bioavailability [12]: 21%; AUC(0-inf) [13]: 975 ng·h/mL; half-life [14]: 5 h; half-life [18]: 4.5 h; Cmax [19]: 462 ng/mL; Cmax [20]: 173 ng/mL
c1ccc(C(CN2CCN(C(c3ccccc3)c3ccccc3)CC2)c2ccccc2)cc1	> 50000 nM	–	–	–
O=C(CCCCC(c1ccccc1)c1ccccc1)N1CCN(C/C=C/c2ccccc2)CC1 (stereo in doubt; 5c) [listing 2 of 2 here]	–	–	2.8	–
O=C(CCCCC(c1ccccc1)c1ccccc1)N1CCN(C/C=C/c2ccccc2)CC1 (stereo in doubt; 5a) [listing 2 of 2 here]	50 nM	390 nM	–	–
COc1ccc(CN2CCN(C(c3ccc(F)cc3)c3ccc(F)cc3)CC2)c(OC)c1OC [LOMERIZINE]	–	150 nM	1.7	–
O=C(NC(c1ccccc1)c1ccccc1)N1CCN(C(c2ccccc2)c2ccccc2)CC1	–	1840 nM	12	–
O=C(CCC(c1ccccc1)c1ccccc1)N1CCN(C(c2ccccc2)c2ccccc2)CC1	23000 nM	–	–	–
Nc1ccc(/C=C/C(=O)N2CCN(C(=O)CCCCC(c3ccccc3)c3ccccc3)CC2)cc1	150 nM	830 nM	5.5	–
O=C(CCCCC(c1ccc(F)cc1)c1ccc(F)cc1)N1CCN(C/C=C/c2ccccc2)CC1	90 nM	120 nM	1.3	–
Fc1ccc(C(c2ccc(F)cc2)N2CCN(C/C=C/c3ccccc3)CC2)cc1 [FLUNARIZINE]	80 nM	310 nM	3.9	–
c1ccc(C(CCCCN2CCN(C(c3ccccc3)c3ccccc3)CC2)c2ccccc2)cc1	20000 nM	–	–	–
COc1cc(C(=O)N2CCN(C(=O)CCCCC(c3ccc(F)cc3)c3ccc(F)cc3)CC2)cc(OC)c1OC	540 nM	–	–	–
